Converted amounts (≈) assume the structure as drawn. The source made the active and inactive calls. The rule behind the calls is not given here.
Experiments:
Saccharomyces cerevisiae = test: Antimicrobial activity against Saccharomyces cerevisiae ATCC 9763 assessed as zone of inhibition at 30 uL for 24 hrs at 30 degC by disk diffusion test; assay type: functional, organism-based
In short: (§1)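 Agar well diffusion on Mueller Hinton agar seeded with 0.1 mL broth culture (18–24 h), adjusted to 0.5 McFarland (about 1×10^8 bacteria or 1×10^6 yeast cells/mL). A 6 mm well is filled with 30 µL of compound from a fresh 1000 µg/mL DMSO stock. Plates are held at 30 °C for 24 h and inhibition zone diameter is read in mm.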

Escherichia coli = test: Antimicrobial activity against Escherichia coli ATCC 25922 assessed as zone of inhibition at 30 uL for 24 hrs at 37 degC by disk diffusion test; assay type: functional, organism-based
In short: (§2)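 Compound (30 µL of a fresh 1000 µg/mL DMSO stock) goes into a 6 mm well cut in Mueller Hinton agar inoculated with 0.1 mL broth culture adjusted to 0.5 McFarland (about 1×10^8 cells/mL). Plates are incubated 24 h at 37 °C, then zone of inhibition diameter is measured in mm.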

Klebsiella pneumoniae = test: Antimicrobial activity against Klebsiella pneumoniae ATCC 13882 assessed as zone of inhibition at 30 uL for 24 hrs at 37 degC by disk diffusion test; assay type: functional, organism-based; in short: as §2
[1] = system: Staphylococcus epidermidis; test: Antimicrobial activity against Staphylococcus epidermidis ATCC 12228 assessed as zone of inhibition at 30 uL for 24 hrs at 37 degC by disk diffusion test; assay type: functional, organism-based; in short: as §2
HL-60 [2] = test: Antiproliferative activity against human HL60 cells after 24 and 72 hrs by MTT assay; assay type: functional, cell-based
In short: (§3)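 ATCC human cell lines are kept in RPMI, DMEM or McCoy's 5A with 10–15% heat-inactivated FCS at 37 °C and 5% CO2. They are seeded at 1×10^4–1×10^5 cells/mL in 48-well plates and exposed to 0.5, 10, 20 or 40 µM. Viability is read by MTT (590 nm) at 24 and 72 h. Growth is expressed relative to untreated cells and IC50 is fitted, in triplicate.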

Staphylococcus aureus = test: Antimicrobial activity against Staphylococcus aureus ATCC 25923 assessed as zone of inhibition at 30 uL for 24 hrs at 37 degC by disk diffusion test; assay type: functional, organism-based; in short: as §2
HT-29 [3] = test: Induction of apoptosis in human HT-29 cells at 20 uM after 48 hrs by Hoechst 33258/propidium iodide staining based phase contrast microscopic analysis; assay type: functional
In short: (§4)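 Cells in 48-well plates treated with 0.5, 10, 20 or 40 µM for 24 and 48 h. Values are read at 48 h, 20 µM for test agents and 0.5 µM for controls. Staining is Hoechst 33258/propidium iodide double staining with fluorescence microscopy. Blue nuclei are viable or early-to-mid apoptotic, and pink nuclei are late apoptotic or necrotic. Apoptosis and necrosis are scored from chromatin condensation as % of cells. Cells are grown at 37 °C in 5% CO2 in RPMI, DMEM or McCoy's 5A with 10–15% heat-inactivated FCS.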

MCF7 [4] = test: Induction of necrosis in human MCF7 cells at 20 uM after 48 hrs by Hoechst 33258/propidium iodide staining based phase contrast microscopic analysis; assay type: functional; in short: as §4
Caco-2 [5] = test: Antiproliferative activity against human Caco2 cells after 24 and 72 hrs by MTT assay; assay type: functional, cell-based; in short: as §3
Caco-2 [6] = test: Induction of apoptosis in human Caco2 cells at 20 uM after 48 hrs by Hoechst 33258/propidium iodide staining based phase contrast microscopic analysis; assay type: functional; in short: as §4
HT-29 [7] = test: Induction of necrosis in human HT-29 cells at 20 uM after 48 hrs by Hoechst 33258/propidium iodide staining based phase contrast microscopic analysis; assay type: functional; in short: as §4
Cyberlindnera jadinii = test: Antimicrobial activity against Candida utilis ATCC 9950 assessed as zone of inhibition at 30 uL for 24 hrs at 30 degC by disk diffusion test; assay type: functional, organism-based; in short: as §1
Nakaseomyces glabratus = test: Antimicrobial activity against Candida glabrata assessed as zone of inhibition at 30 uL for 24 hrs at 30 degC by disk diffusion test; assay type: functional, organism-based; in short: as §1
Pseudomonas aeruginosa = test: Antimicrobial activity against Pseudomonas aeruginosa ATCC 35032 assessed as zone of inhibition at 30 uL for 24 hrs at 37 degC by disk diffusion test; assay type: functional, organism-based; in short: as §2
Bacillus thuringiensis [8] = test: Antimicrobial activity against Bacillus thuringiensis assessed as zone of inhibition at 30 uL for 24 hrs at 30 degC by disk diffusion test; assay type: functional; in short: as §1
Bacillus cereus [9] = test: Antimicrobial activity against Bacillus cereus ATCC 11778 assessed as zone of inhibition at 30 uL for 24 hrs at 30 degC by disk diffusion test; assay type: functional; in short: as §1
MCF7 [10] = test: Antiproliferative activity against human MCF7 cells after 24 and 72 hrs by MTT assay; assay type: functional, cell-based; in short: as §3
SAOS-2 [11] = test: Induction of necrosis in human Saos2 cells at 20 uM after 48 hrs by Hoechst 33258/propidium iodide staining based […] microscopic analysis; assay type: functional; in short: as §4
Candida albicans = test: Antimicrobial activity against Candida albicans ATCC 10231 assessed as zone of inhibition at 30 uL for 24 hrs at 30 degC by disk diffusion test; assay type: functional, organism-based; in short: as §1
Bacillus thuringiensis [12] = test: Antimicrobial activity against Bacillus thuringiensis for 24 hrs by microdillution method; assay type: functional
In short: (§5)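 Broth microdilution. Compound is dissolved in DMSO (2 mg/mL) and diluted in Mueller Hinton broth as two-fold serial dilutions from 256 to 0.125 µg/mL. Bacteria are pre-grown in nutrient broth at 30 °C, and the final inoculum is about 10^6 cfu/mL. Tests are incubated 37 °C for 24 h. MIC is the lowest concentration giving complete inhibition. Streptomycin is the positive control.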

Enterococcus faecalis = test: Antimicrobial activity against Enterococcus faecalis ATCC 29212 assessed as zone of inhibition at 30 uL for 24 hrs at 37 degC by disk diffusion test; assay type: functional, organism-based; in short: as §2
Candida tropicalis = test: Antimicrobial activity against Candida tropicalis assessed as zone of inhibition at 30 uL for 24 hrs at 30 degC by disk diffusion test; assay type: functional, organism-based; in short: as §1
HL-60 [13] = test: Induction of apoptosis in human HL60 cells at 20 uM after 48 hrs by Hoechst 33258/propidium iodide staining based phase contrast microscopic analysis; assay type: functional; in short: as §4
HeLa [14] = test: Antiproliferative activity against human HeLa cells after 24 and 72 hrs by MTT assay; assay type: functional, cell-based; in short: as §3
Proteus vulgaris = test: Antimicrobial activity against Proteus vulgaris ATCC 33420 assessed as zone of inhibition at 30 uL for 24 hrs at 37 degC by disk diffusion test; assay type: functional, organism-based; in short: as §2
Micrococcus luteus = test: Antimicrobial activity against Micrococcus luteus ATCC 9341 assessed as zone of inhibition at 30 uL for 24 hrs at 30 degC by disk diffusion test; assay type: functional, organism-based; in short: as §1
Salmonella typhimurium = test: Antimicrobial activity against Salmonella typhimurium ATCC 14028 assessed as zone of inhibition at 30 uL for 24 hrs at 37 degC by disk diffusion test; assay type: functional, organism-based; conditions: Salmonella enterica subsp. enterica serovar Typhimurium; in short: as §2
[15] = Antiproliferative activity against human Saos2 cells after 24 and 72 hrs by MTT assay; assay type: functional, cell-based; conditions: SAOS-2; in short: as §3
HL-60 [16] = test: Induction of necrosis in human HL60 cells at 20 uM after 48 hrs by Hoechst 33258/propidium iodide staining based phase contrast microscopic analysis; assay type: functional; in short: as §4
HT-29 [17] = test: Antiproliferative activity against human HT-29 cells after 24 and 72 hrs by MTT assay; assay type: functional, cell-based; in short: as §3
HeLa [18] = test: Induction of apoptosis in human HeLa cells at 20 uM after 48 hrs by Hoechst 33258/propidium iodide staining based phase contrast microscopic analysis; assay type: functional; in short: as §4
MCF7 [19] = test: Induction of apoptosis in human MCF7 cells at 20 uM after 48 hrs by Hoechst 33258/propidium iodide staining based phase contrast microscopic analysis; assay type: functional; in short: as §4
Bacillus subtilis [20] = test: Antimicrobial activity against Bacillus subtilis ATCC 6633 assessed as zone of inhibition at 30 uL for 24 hrs at 30 degC by disk diffusion test; assay type: functional; in short: as §1
HeLa [21] = test: Induction of necrosis in human HeLa cells at 20 uM after 48 hrs by Hoechst 33258/propidium iodide staining based phase contrast microscopic analysis; assay type: functional; in short: as §4
Bacillus subtilis [22] = test: Antimicrobial activity against Bacillus subtilis ATCC 6633 for 24 hrs by microdillution method; assay type: functional; in short: as §5
Caco-2 [23] = test: Induction of necrosis in human Caco2 cells at 20 uM after 48 hrs by Hoechst 33258/propidium iodide staining based phase contrast microscopic analysis; assay type: functional; in short: as §4
SAOS-2 [24] = test: Induction of apoptosis in human Saos2 cells at 20 uM after 48 hrs by Hoechst 33258/propidium iodide staining based phase contrast microscopic analysis; assay type: functional; in short: as §4
Bacillus cereus [25] = test: Antimicrobial activity against Bacillus cereus ATCC 11778 for 24 hrs by microdillution method; assay type: functional; in short: as §5

SMILES	diameter of the inhibition zone (DIZ) (Saccharomyces cerevisiae)	diameter of the inhibition zone (DIZ) (Escherichia coli)	diameter of the inhibition zone (DIZ) (Klebsiella pneumoniae)	diameter of the inhibition zone (DIZ) [1]	IC50 (HL-60 [2]) [µM]	diameter of the inhibition zone (DIZ) (Staphylococcus aureus)	Activity (HT-29 [3]) [%]	Activity (MCF7 [4]) [%]	IC50 (Caco-2 [5]) [µM]	Activity (Caco-2 [6]) [%]	Activity (HT-29 [7]) [%]	diameter of the inhibition zone (DIZ) (Cyberlindnera jadinii)	diameter of the inhibition zone (DIZ) (Nakaseomyces glabratus)	diameter of the inhibition zone (DIZ) (Pseudomonas aeruginosa)	diameter of the inhibition zone (DIZ) (Bacillus thuringiensis [8])	diameter of the inhibition zone (DIZ) (Bacillus cereus [9])	IC50 (MCF7 [10]) [µM]	Activity (SAOS-2 [11]) [%]	diameter of the inhibition zone (DIZ) (Candida albicans)	MIC (Bacillus thuringiensis [12])	other results
CC(=O)O[C@H]1CC[C@]2(C)[C@H]3CC=C4[C@@H]5CC(C)(C)CC[C@]5(C(=O)OCc5ccccc5)CC[C@@]4(C)[C@]3(C)CC[C@H]2[C@]1(C)C=O	inactive	inactive	inactive	inactive	6.74	inactive	0.7	36	51.1	1	29	inactive	inactive	inactive	inactive	inactive	65.2	45	inactive	inactive	diameter of the inhibition zone (DIZ) (Enterococcus faecalis): inactive; diameter of the inhibition zone (DIZ) (Candida tropicalis): inactive; Activity (HL-60 [13]): 3%; IC50 (HeLa [14]): 287 µM; diameter of the inhibition zone (DIZ) (Proteus vulgaris): inactive; diameter of the inhibition zone (DIZ) (Micrococcus luteus): inactive; diameter of the inhibition zone (DIZ) (Salmonella typhimurium): inactive; IC50 [15]: 10.7 µM; Activity (HL-60 [16]): 51%; IC50 (HT-29 [17]): 10.3 µM; Activity (HeLa [18]): 2%; Activity (MCF7 [19]): 5%; diameter of the inhibition zone (DIZ) (Bacillus subtilis [20]): inactive; Activity (HeLa [21]): 68%; MIC (Bacillus subtilis [22]): inactive; Activity (Caco-2 [23]): 37%; Activity (SAOS-2 [24]): 0%; MIC (Bacillus cereus [25]): inactive
CC(=O)O[C@H]1CC[C@]2(C)[C@H]3CC=C4[C@@H]5CC(C)(C)CC[C@]5(C(=O)O)CC[C@@]4(C)[C@]3(C)CC[C@H]2[C@]1(C)/C=N\O	inactive	inactive	inactive	inactive	5.98	inactive	0.6	55	28.2	0	28	inactive	inactive	inactive	12 mm	12 mm	10.8	46	inactive	64 µg/mL (≈ 121 µM)	diameter of the inhibition zone (DIZ) (Enterococcus faecalis): inactive; diameter of the inhibition zone (DIZ) (Candida tropicalis): inactive; Activity (HL-60 [13]): 6%; IC50 (HeLa [14]): 116 µM; diameter of the inhibition zone (DIZ) (Proteus vulgaris): inactive; diameter of the inhibition zone (DIZ) (Micrococcus luteus): inactive; diameter of the inhibition zone (DIZ) (Salmonella typhimurium): inactive; IC50 [15]: 8.95 µM; Activity (HL-60 [16]): 52%; IC50 (HT-29 [17]): 6.71 µM; Activity (HeLa [18]): 0%; Activity (MCF7 [19]): 5%; diameter of the inhibition zone (DIZ) (Bacillus subtilis [20]): 13 mm; Activity (HeLa [21]): 64%; MIC (Bacillus subtilis [22]; ATCC 6633, 24 h): 32 µg/mL (≈ 60.6 µM); Activity (Caco-2 [23]): 17%; Activity (SAOS-2 [24]): 1%; MIC (Bacillus cereus [25]; ATCC 11778, 24 h): 64 µg/mL (≈ 121 µM)

From ChEMBL document CHEMBL3297654, “Synthesis, antimicrobial and cytotoxic activities, and structure-activity relationships of gypsogenin derivatives against human cancer cells” (Eur J Med Chem, 2014)
